Measurements pooled from the literature.
Each line is one published result; the experiments were not run side by side.
Cell line: A549
Read-out: cell growth or viability

Structure (SMILES) | assay | setting | quantity | value
CCCCCCCCCCCCCCCCCCOc1ccc(CC(=O)OCC[N+]2(C)CCCC2)cc1 | SRB | 10 µM | inhibition | 2.78%
N[C@@H](CO)C(=O)Nc1ccccc1/N=c1\cc(-c2ccc3c(c2)OCO3)oc2ccccc12 | CCK-8 | 1 µM | inhibition | -0.16%
COc1ccc(NC(=O)Nc2ccc(-c3cn(Cc4ccc(C)cc4)nn3)cc2)cc1 | CCK-8 | 20 µM, 72 h | viability | 67.9%
CCCCCCCCCCCCCCCCCCOc1ccccc1CC(=O)OCC[N+]1(C)CCCCC1 | SRB | 10 µM | inhibition | 57.8%
O=C(NCc1cn(Cc2ccc(Cl)cc2)nn1)Nc1ccccc1Br | CCK-8 | 50 µM, 72 h | viability | 86.1%
COc1ccc(NC(=O)Nc2cccc(-c3cn(Cc4ccc(Br)cc4)nn3)c2)cc1 | CCK-8 | 50 µM, 72 h | viability | 271%
COc1ccc2/c(=N/c3ccccc3NC(=O)[C@H](C)N)cc(-c3ccc4c(c3)OCCO4)oc2c1 | CCK-8 | 1 µM | inhibition | -2.21%
CCCCn1cnc2ccc(-c3ccc(NC(=O)C4CCC4)nc3)cc2c1=O | CCK-8 | 72 h | IC50 | 3.93 µM
COc1ccc(NC(=O)Nc2cccc(-c3cn(Cc4ccc(Cl)cc4)nn3)c2)cc1 | CCK-8 | 50 µM, 72 h | viability | 270%
Nc1nc2ccc(-c3c/c(=N\c4ccccc4NC(=O)C4CCNC4)c4ccccc4o3)cc2o1 (stereo not drawn) | CCK-8 | 1 µM | inhibition | 22.7%
COc1ccc(NC(=O)Nc2cccc(-c3cn(Cc4cccc(Cl)c4)nn3)c2)cc1 | CCK-8 | 50 µM, 72 h | viability | 237%
NCCC(=O)Nc1ccc(/N=c2\cc(-c3ccc4c(c3)OCO4)oc3ccccc23)cc1 | CCK-8 | 1 µM | inhibition | -1.6%
O=C(Nc1ccc(Cl)cc1)Nc1cccc(-c2cn(Cc3cccc(Cl)c3)nn2)c1 | CCK-8 | 20 µM, 72 h | viability | 115%
CCCCC(=O)Nc1ccc(-c2ccc3ncn(CCC(C)C)c(=O)c3c2)cn1 | CCK-8 | 72 h | IC50 | 0.45 µM
O=C(Nc1cccc(-c2cn(Cc3ccc(Cl)cc3)nn2)c1)Nc1ccccc1Br | CCK-8 | 20 µM, 72 h | viability | 159%
O=C(Nc1ccc(Cl)cc1)Nc1nc2cc(-c3ccc4ncn(Cc5ccccc5)c(=O)c4c3)ccc2s1 | MTT | 72 h | IC50 | > 20 µM
CCOc1ccc(C(=O)CC(SCc2ccc(Cl)cc2)C(=O)OC)cc1 (stereo not drawn) | MTT | 48 h | EC50 | > 250 µM
Cc1c(Cl)c(=O)oc2cc(OCCCCSC#N)ccc12 | SRB | – | GI50 | 13 µM
O=C(Nc1ccc(-c2cn(Cc3ccc(Cl)cc3)nn2)cc1)Nc1ccccc1Br | CCK-8 | 50 µM, 72 h | viability | 107%
COc1ccc(NC(=O)NCc2cn(Cc3ccccc3C)nn2)cc1 | CCK-8 | 50 µM, 72 h | viability | 68%

Structure (SMILES) | assay | setting | quantity | value
O=C(NCc1cn(Cc2ccc(Br)cc2)nn1)Nc1ccc(Cl)cc1 | CCK-8 | 20 µM, 72 h | viability | 102%
C[C@H](N)C(=O)Nc1ccccc1/N=c1\cc(-c2ccc3c(c2)OCCO3)oc2c(N)cccc12 | CCK-8 | 1 µM | inhibition | 0.27%
CCCCCCCCCCCCCCCCCCOc1ccccc1CC(=O)OCC[N+]1(C)CCOCC1 | SRB | 10 µM | inhibition | 37.4%
CCCCn1cnc2ccc(-c3ccc(NC(=O)Nc4ccc(C(F)(F)F)cc4)nc3)cc2c1=O | CCK-8 | 72 h | IC50 | > 10 µM
C[C@H](N)C(=O)Nc1ccccc1/N=c1\cc(-c2ccc3c(c2)OCCO3)oc2cc(F)ccc12 | CCK-8 | 1 µM | inhibition | -0.65%
CCCCCCCCCCCCCCCCCCOc1ccccc1CC(=O)OCC[N+](C)(C)C | SRB | 10 µM | inhibition | 88.5%
O=C(Nc1ccc(Cl)cc1)Nc1cccc(-c2cn(Cc3cccc(Br)c3)nn2)c1 | CCK-8 | 50 µM, 72 h | viability | 145%
CCCC(=O)Nc1nc2cc(-c3ccc4ncn(Cc5ccccc5)c(=O)c4c3)ccc2s1 | MTT | 72 h | IC50 | 7.87 µM
CCCCC(=O)Nc1ccc(-c2ccc3ncn(CC4CC4)c(=O)c3c2)cn1 | CCK-8 | 72 h | IC50 | 0.42 µM
CCCCCCCCCCCCCCCCCCOc1cccc(CC(=O)OCC[N+]2(C)CCCCC2)c1 | SRB | 10 µM | inhibition | 9.38%
CCCCCC(=O)Nc1ccc(-c2ccc3ncn(CCCC)c(=O)c3c2)cn1 | CCK-8 | 72 h | IC50 | 1.34 µM
COc1ccc(NC(=O)Nc2cccc(-c3cn(Cc4ccccc4C)nn3)c2)cc1 | CCK-8 | 50 µM, 72 h | viability | 212%
C#CCn1cnc2ccc(-c3ccc(NC(=O)CCCC)nc3)cc2c1=O | CCK-8 | 72 h | IC50 | > 10 µM
O=C(Nc1ccccc1/N=c1\cc(-c2ccc3c(c2)OCO3)oc2ccccc12)N1CCNCC1 | CCK-8 | 1 µM | inhibition | -6.54%
O=C(NCc1cn(Cc2cccc(Cl)c2)nn1)Nc1ccc(Cl)cc1 | CCK-8 | 50 µM, 72 h | viability | 79.5%
CCCCC(=O)Nc1ccc(-c2ccc3ncn(CC#N)c(=O)c3c2)cn1 | CCK-8 | 72 h | IC50 | > 10 µM
O=C(Nc1ccc(Cl)cc1)Nc1ccc(-c2cn(Cc3ccc(Br)cc3)nn2)cc1 | CCK-8 | 20 µM, 72 h | viability | 69.1%
COc1ccc2/c(=N/c3ccccc3NC(=O)[C@@H](N)C(C)(C)C)cc(-c3ccc4c(c3)OCO4)oc2c1 | CCK-8 | 1 µM | inhibition | -3.68%
Cc1cccc(NC(=O)Nc2ccc(-c3ccc4ncn(Cc5ccccc5)c(=O)c4c3)cn2)c1 | CCK-8 | 72 h | IC50 | > 10 µM
